In brackets after ≈: the same amount, converted by molar mass.
Tests used:
[1] = system: Mycobacterium tuberculosis; assay: Antimycobacterial activity against Mycobacterium tuberculosis H37Rv after 7 days by resazurin microtitre plate assay; type: functional; details: 168 h
Outline: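 REMA in Middlebrook 7H9 with OADC. Three-week culture vortexed with glass beads, adjusted to 1.0 McFarland (about 3×10⁸ bacteria/mL) and diluted 20-fold. Final concentrations 1.6–200 via 2-fold dilutions; growth control plus 1% ([…] diluted) control. 7 days at 35 °C, then 0.01% resazurin for 18 h; fluorescence ex 520/em 590 nm. MIC taken where fluorescence plateaued or matched the 1% control (t-test).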

Mus musculus [2] = assay: Toxicity in C57BL6 mouse assessed as liver mass quotient at 700 to 1100 mg/kg, po measured after 14 days relative to total body weight; type: organism-based; details: in vivo, 336 h
Outline: (§1)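 Male C57BL6 mice (19.0–22.0 g), quarantined 14 days, 6 per dose group. Single oral gavage of Tween-80 suspension in water at 700–1100 mg/kg in 100 mg/kg steps; controls (7 mice) received 0.01% Tween-80. Lethality, time to death and clinical signs recorded daily for 14 days, then cervical dislocation and necropsy; heart, lung, liver, spleen and left kidney weights expressed relative to body weight. LD50 calculated by formula from dead/total counts.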

Mus musculus [3] = assay: Toxicity in C57BL6 mouse assessed as spleen mass quotient at 700 to 1100 mg/kg, po measured after 14 days relative to total body weight; type: organism-based; details: in vivo, 336 h; outline: as §1
Mus musculus [4] = assay: (§2) Toxicity in po dosed C57BL6 mouse assessed as lethality measured daily over 14 days of treatment; type: organism-based; details: mouse, in vivo, 336 h; outline: as §1
[5] = as §2; type: organism-based; details: C57BL6, mouse, in vivo; outline: as §1
Klebsiella pneumoniae = assay: Antibacterial activity against Klebsiella pneumoniae assessed as diameter of inhibition zone measured after 18 hrs by Kirby-Bauer disk diffusion test; type: functional
[6] = system: Mycobacterium tuberculosis; assay: Antitubercular activity against Mycobacterium tuberculosis H37Rv infected in C57BL/6 mouse assessed as tubercular foci index at 20 mg/kg, po administered via gavage over 42 days (excluding weekends) (reference value: 23.6 +/- 0.09); type: functional
Mus musculus [7] = assay: Toxicity in C57BL6 mouse assessed as lethality at 700 mg/kg, po measured daily over 14 days of treatment; type: organism-based; details: in vivo, 336 h; outline: as §1
Mus musculus [8] = assay: Toxicity in C57BL6 mouse assessed as lung mass quotient at 700 to 1100 mg/kg, po measured after 14 days relative to total body weight; type: organism-based; details: in vivo, 336 h; outline: as §1
Mus musculus [9] = assay: Toxicity in C57BL6 mouse assessed as left kidney mass quotient at 700 to 1100 mg/kg, po measured after 14 days relative to total body weight; type: organism-based; details: in vivo, 336 h; outline: as §1
Acinetobacter baumannii = assay: Antibacterial activity against Acinetobacter baumannii assessed as diameter of inhibition zone measured after 18 hrs by Kirby-Bauer disk diffusion test; type: functional
Mus musculus [10] = assay: Toxicity in C57BL6 mouse assessed as body mass at 700 to 1100 mg/kg, po measured after 14 days (reference value: 22.9 +/- 0.32 g); type: organism-based; details: in vivo, 336 h; outline: as §1
Klebsiella aerogenes = assay: Antibacterial activity against Enterobacter aerogenes assessed as diameter of inhibition zone measured after 18 hrs by Kirby-Bauer disk diffusion test; type: functional
Mus musculus [11] = assay: Toxicity in C57BL6 mouse assessed as lethality at 1100 mg/kg, po measured daily over 14 days of treatment; type: organism-based; details: in vivo, 336 h; outline: as §1
Enterococcus faecium = assay: Antibacterial activity against Enterococcus faecium assessed as diameter of inhibition zone after 18 hrs by Kirby-Bauer disk diffusion test; type: functional
[12] = system: Mycobacterium tuberculosis; assay: Antitubercular activity against Mycobacterium tuberculosis H37Rv infected in C57BL/6 mouse assessed as lung mass index at 20 mg/kg, po administered via gavage over 42 days (excluding weekends) (reference value: 2.28 +/- 0.1); type: functional
Mus musculus [13] = assay: Toxicity in C57BL6 mouse assessed as brain mass quotient at 700 to 1100 mg/kg, po measured after 14 days relative to total body weight; type: organism-based; details: in vivo, 336 h
Mus musculus [14] = assay: Toxicity in C57BL6 mouse assessed as heart mass quotient at 700 to 1100 mg/kg, po measured after 14 days relative to total body weight; type: organism-based; details: in vivo, 336 h; outline: as §1
[15] = system: Mycobacterium tuberculosis; assay: Antitubercular activity against Mycobacterium tuberculosis H37Rv infected in C57BL/6 mouse assessed as colony forming units per lung mass unit at 20 mg/kg, po administered via gavage over 42 days (excluding weekends) (reference value: 169.1 +/- 11.83 x 10^3); type: functional
Pseudomonas aeruginosa = assay: Antibacterial activity against Pseudomonas aeruginosa assessed as diameter of inhibition zone measured after 18 hrs by Kirby-Bauer disk diffusion test; type: functional
Staphylococcus aureus = assay: Antibacterial activity against Staphylococcus aureus assessed as diameter of inhibition zone after 18 hrs by Kirby-Bauer disk diffusion test; type: functional

## Cc1cnc(C)n1C1CCN(C(=O)c2ccc([N+](=O)[O-])o2)C1 (configuration not stated)
[1]
  MIC: 3.1 µg/mL (≈ 10.2 µM)

## Cc1cnc(CCNC(=O)c2ccc([N+](=O)[O-])o2)n1C1CCCCCCC1
[1]
  MIC: 25 µg/mL (≈ 66.8 µM)

## Cc1cnc(-c2ccccc2)n1CC1CCN(C(=O)c2ccc([N+](=O)[O-])o2)C1 (configuration not stated)
[1]
  MIC: 6.2 µg/mL (≈ 16.3 µM)

## CCCn1c(C)cnc1C1CN(C(=O)c2ccc([N+](=O)[O-])o2)C1
Mus musculus [2]
  fold change (FC): 4.49
Mus musculus [3]
  fold change (FC): 0.23
Mus musculus [4]
  LD16: 287.5 mg/kg
  LD84: 1037.5 mg/kg
  LD100: 1100 mg/kg
[5]
  LD50 at 336 h: 900 mg/kg
Klebsiella pneumoniae
  diameter of the inhibition zone (DIZ): 0 mm
[6]
  Activity_index: 2.7
Mus musculus [7]
  Activity: Non-Toxic
Mus musculus [8]
  fold change (FC): 0.48
Mus musculus [9]
  fold change (FC): 0.39
Acinetobacter baumannii
  diameter of the inhibition zone (DIZ): 25 mm
Mus musculus [10]
  Activity: 22.32 g
Klebsiella aerogenes
  diameter of the inhibition zone (DIZ): 19 mm
Mus musculus [11]
  Activity: Toxic
Enterococcus faecium
  diameter of the inhibition zone (DIZ): 0 mm
[1]
  MIC: 1.6 µg/mL (≈ 5.03 µM)
[12]
  Activity_index: 1.62
Mus musculus [13]
  fold change (FC): 1.11
Mus musculus [14]
  fold change (FC): 0.34
[15]
  Activity: 85.9 ×10³ CFU
Pseudomonas aeruginosa
  diameter of the inhibition zone (DIZ): 0 mm
Staphylococcus aureus
  diameter of the inhibition zone (DIZ): 15 mm

## Cc1cnc(C)n1C1CCCN(C(=O)c2ccc([N+](=O)[O-])o2)C1 (configuration not stated)
[1]
  MIC: 100 µg/mL (≈ 314 µM)

## Cc1cnc(CCNC(=O)c2ccc([N+](=O)[O-])o2)n1C1CCC1
[1]
  MIC: 6.2 µg/mL (≈ 19.5 µM)

## COCCn1c(C)cnc1CC1CCN(C(=O)c2ccc([N+](=O)[O-])o2)CC1
[1]
  MIC: > 100 µg/mL

## Cc1cnc(-c2cccnc2)n1CCC1CCN(C(=O)c2ccc([N+](=O)[O-])o2)CC1
[1]
  MIC: 100 µg/mL (≈ 244 µM)

## Cc1cnc(CC2CCN(C(=O)c3ccc([N+](=O)[O-])o3)C2)n1CC1CC1 (configuration not stated)
[1]
  MIC: 6.2 µg/mL (≈ 17.3 µM)

## Cc1cnc(C2CCCO2)n1CC1CCN(C(=O)c2ccc([N+](=O)[O-])o2)CC1 (configuration not stated)
[1]
  MIC: 50 µg/mL (≈ 129 µM)

## Cc1cnc(Cc2ccccc2)n1CCNC(=O)c1ccc([N+](=O)[O-])o1
[1]
  MIC: 50 µg/mL (≈ 141 µM)

## Cc1cnc(C)n1C1CCN(C(=O)c2ccc([N+](=O)[O-])o2)CC1
[1]
  MIC: > 100 µg/mL

## O=C(O)c1cn(C2CC2)c2cc(N3CCNCC3)c(F)cc2c1=O [CIPROFLOXACIN]
Klebsiella pneumoniae
  diameter of the inhibition zone (DIZ): 26 mm
Acinetobacter baumannii
  diameter of the inhibition zone (DIZ): 31 mm
Klebsiella aerogenes
  diameter of the inhibition zone (DIZ): 26 mm
Enterococcus faecium
  diameter of the inhibition zone (DIZ): 25 mm
Staphylococcus aureus
  diameter of the inhibition zone (DIZ): 27 mm

## CC[C@@H](CO)NCCN[C@@H](CC)CO [ETHAMBUTOL]
[6]
  Activity_index: 2.65
[12]
  Activity_index: 1.61
[15]
  Activity: 85.32 ×10³ CFU

Source: ChEMBL document CHEMBL4261586, “Conjugation of a 5-nitrofuran-2-oyl moiety to aminoalkylimidazoles produces non-toxic nitrofurans that are efficacious in vitro and in vivo against multidrug-resistant Mycobacterium tuberculosis” (Eur J Med Chem, 2018)
